Data on four molecules can be found in ChEMBL document CHEMBL3243964, “Biomolecules bearing the S- or SeAsMe2 function: amino acid and steroid derivatives” (J Med Chem, 1979).

The test system of data set [1] is L1210. Kind of data set: Carcinostatic activity against mouse L1210 cells allografted in mouse assessed as increase in survival at 100 mg/kg relative to control. It counts as functional.
Data set [2] is filed under the species Mus musculus. Put plainly: Toxicity in mouse allografted with mouse L1210 cells. It counts as organism-based.
In data set [3] the test system is L1210. Kind of data set: Carcinostatic activity against mouse L1210 cells allografted in mouse assessed as increase in survival at 50 mg/kg relative to control. In kind it is functional.
Data set [4] relates to L1210. Put plainly: Carcinostatic activity against mouse L1210 cells allografted in mouse assessed as increase in life span at 100 mg/kg relative to control. It counts as functional. In a few lines: (§1)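 Mice bearing L1210 lymphoid leukemia, tested externally. Read-out is percent increased life span (ILS) of treated versus control animals at the dose shown in mg/kg.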
The test system of data set [5] is Staphylococcus aureus. Put plainly: Bacteriostatic activity against Staphylococcus aureus 209. It counts as functional.
The test system of data set [6] is Staphylococcus aureus. Kind of data set: Bacteriostatic activity against Staphylococcus aureus 209 cultured in nutrient broth. It counts as functional, organism-based. In outline: (§2)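 Bacteria grown in nutrient broth with the compound. Read-out is inhibition of growth, with total inhibition scored. Gram-negative (K. pneumoniae) and Gram-positive strains were tested.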

Data set [7] has as its system L1210. Kind of data set: Carcinostatic activity against mouse L1210 cells allografted in mouse assessed as increase in life span at 500 mg/kg relative to control. In kind it is functional. In a few lines:
as §1

Data set [8] deals with Klebsiella pneumoniae. Put plainly: Bacteriostatic activity against Klebsiella pneumoniae. In kind it is functional, organism-based. In outline:
as §2

As a reminder, the T/C is the ratio of treated to control.

The structures appear in SMILES notation. Calls of active or inactive are those of the source. The calls are words filed in the database; no cut-off is given here. Bounds are passed on as bounds.

With `C[As](C)SCC[C@H](NC(=O)[C@@H](N)CCS[As](C)C)C(=O)O`, the T/C in data set [1] is 144%. The Activity in data set [2] is > 200 mg/kg.
On to `C[As](C)SCC[C@@H](CCCCC(=O)O)S[As](C)C`, for which the T/C in data set [3] is given as 128%. In addition, the Activity in data set [2] came out at 100 mg/kg; in data set [4], 33%.
Turning to `C[As](C)SCC(N)C(=O)O` (racemic), the T/C in data set [3] is recorded as 110%. Moreover, the Activity in data set [2] stood at 200 mg/kg. The “inhibition zone (IZ)” value in data set [5] was determined as 15 mm. Further, the “growth inhibition (GI)” value in data set [6] was “Active”.
For the molecule `C[As](C)SC[C@H](NC(=O)CC[C@H](N)C(=O)O)C(=O)NCC(=O)O` [DARINAPARSIN], the T/C in data set [1] was 164%. In addition, the Activity turned out to be 400 mg/kg in data set [2] and 33% in data set [7]. The “inhibition zone (IZ)” value in data set [5] turned out to be 20 mm. In addition, the “growth inhibition (GI)” value in data set [6] is “Active”. Further, in data set [8], the result was Active.
